Laboratory results from ChEMBL document CHEMBL4130632, “Targeting Myeloid Differentiation Using Potent 2-Hydroxypyrazolo[1,5- a]pyridine Scaffold-Based Human Dihydroorotate Dehydrogenase Inhibitors” (J Med Chem, 2018).
pIC50: −log10 of the molar value. One block for each compound: values may come before it.

Experiments:
[1] = Stability of the compound in human serum assessed as compound remaining at 37 degC after 24 hrs by RP-HPLC analysis; assay type: ADME, cell-free; details: read-out: Stability
Summary of the method: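 Compound from DMSO stock added to human male AB serum (2% cosolvent) and shaken at 37 °C. Samples taken at 0–24 h were deproteinized with 0.1% TFA in acetonitrile, centrifuged and filtered. Analyzed by C18 RP-HPLC (acetonitrile/water 70/30, 0.1% TFA). Value is % unmodified parent at 24 h.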

Jurkat [2] = assay: Antiproliferative activity against human Jurkat T cells assessed as DNA content after 72 hrs by Hoechst 33258 dye-based fluorescence assay; assay type: functional, cell-based
Jurkat [3] = assay: Antiproliferative activity against human Jurkat T cells assessed as DNA content after 72 hrs in presence of exogenous uridine by Hoechst 33258 dye-based fluorescence assay; assay type: functional, cell-based
PBMC [4] = assay: Immunosuppressive activity against human PBMC assessed as inhibition of PHA-stimulated cell proliferation preincubated for 2 hrs followed by PHA stimulation for 72 hrs by Hoechst 33258 dye-based fluorescence assay; assay type: functional
PBMC [5] = assay: Immunosuppressive activity against human PBMC assessed as inhibition of PHA-stimulated cell proliferation preincubated for 2 hrs followed by PHA stimulation for 72 hrs in presence of exogenous uridine by Hoechst 33258 dye-based fluorescence assay; assay type: functional
U-937 = assay: Induction of myeloid differentiation in human U937 cells assessed as increase in CD11b expression level at 0.1 to 1 uM up to 4 days by propidium iodide staining-based flow cytometry; assay type: functional
Summary of the method: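 Cells plated at 1 × 10^4 with inhibitor 0.1–10 μM. Differentiation was followed daily by flow cytometry, to day 4 for U937 and day 5 for THP1. Markers were PE-CD11b for U937 and FITC-CD14 for THP1, stained 45 min at 4 °C in PBS/2% BSA/1 mM EDTA. Propidium iodide excluded dead cells. Uridine-rescue (100 μM) samples were read at day 3.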

THP-1 = assay: Induction of myeloid differentiation in human THP1 cells assessed as increase in CD14 expression level at 0.1 to 1 uM up to 4 days by propidium iodide staining-based flow cytometry
Jurkat [6] = assay: Cytotoxicity against human Jurkat T cells assessed as compound concentration required to induce =>30% cell death after 72 hrs by CellTox green assay; assay type: cell-based
Summary of the method: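 Jurkat T cells (complete X-VIVO 15, 10% FBS, 37 °C, 5% CO2; passages 5–10, mycoplasma-tested), 5 × 10^3/well. Cells exposed to 0.001–100 μM compound or DMSO vehicle for 72 h. Cell death read by CellTox Green. Value is the concentration giving significant (≥30%) cytotoxicity, mean ± SE of three independent experiments.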

[7] = target: Dihydroorotate dehydrogenase (quinone), mitochondrial (Homo sapiens, UniProt Q02127); assay: Inhibition of recombinant N-terminal GST-tagged human DHODH (31 to 395 residues) expressed in Escherichia coli BL21(DE3) assessed as inhibition of DCIP reduction using dihydroorotate as substrate preincubated for 5 mins followed by substrate addition measured after 5 mins
Dihydroorotate dehydrogenase (quinone), mitochondrial, sequence (Q02127 whole entry, the tested form may be a part): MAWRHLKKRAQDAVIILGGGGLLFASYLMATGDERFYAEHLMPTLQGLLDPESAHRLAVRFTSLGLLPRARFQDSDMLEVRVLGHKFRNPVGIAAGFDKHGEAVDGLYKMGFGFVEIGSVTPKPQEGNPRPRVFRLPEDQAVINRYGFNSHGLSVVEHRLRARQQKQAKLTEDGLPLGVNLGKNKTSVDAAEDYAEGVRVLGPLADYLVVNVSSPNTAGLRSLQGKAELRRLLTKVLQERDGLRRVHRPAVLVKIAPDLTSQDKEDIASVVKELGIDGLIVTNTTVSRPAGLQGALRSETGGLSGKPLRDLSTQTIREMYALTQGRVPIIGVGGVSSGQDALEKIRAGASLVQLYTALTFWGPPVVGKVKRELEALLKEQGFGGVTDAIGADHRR

SMILES: Cc1c(-c2ccc(-c3ccccc3F)cc2)nc2ccc(F)cc2c1C(=O)O [BREQUINAR]
remaining at 24 h [1]: 98%
pIC50 (Jurkat [2]): 6.04
pIC50 (Jurkat [3]): 4.03
pIC50 (PBMC [4]): 5.43
pIC50 (PBMC [5]): 4.22
%max (U-937): 40%
%max (THP-1): 40%

SMILES: C/C(O)=C(\C#N)C(=O)Nc1ccc(C(F)(F)F)cc1 [TERIFLUNOMIDE]
Activity (Jurkat [6]): 53 µM

pIC50 [7]: 7.35
SMILES: Cn1nc(O)c(C(=O)Nc2c(F)c(F)c(-c3ccccc3)c(F)c2F)n1

pIC50 [7]: < 5.30
SMILES: Cn1c(=O)c(C(=O)Nc2c(F)c(F)c(-c3ccccc3)c(F)c2F)c2ccccn21
